{"data": "Measured values pooled from the literature", "SLC6A3": "Sodium-dependent dopamine transporter (SLC6A3, Homo sapiens, UniProt Q01959)", "PDE10A": "cAMP and cAMP-inhibited cGMP 3',5'-cyclic phosphodiesterase 10A (PDE10A, Homo sapiens, UniProt Q9Y233)", "note": "Compare with care: the assays were run in different laboratories."}
{"Structure (SMILES)": "OC[C@@]12C[C@@H]1[C@@H](n1cnc3c(NCCCCCCc4ccccc4)nc(I)nc31)[C@H](O)[C@@H]2O", "target": "SLC6A3", "assay": "ligand displacement, radioligand", "conditions": "10 µM", "inhibition": "79%"}
{"Structure (SMILES)": "COc1ccc2c(Cc3cccc(-c4ccccc4)c3)ncnc2c1", "target": "PDE10A", "assay": "enzyme activity, inhibitor, FP", "conditions": "0.1 µM", "inhibition": "22%"}
{"Structure (SMILES)": "NC/C(=C\\F)COc1cccc(Cn2c(=S)[nH]c(=O)c3[nH]cnc32)c1", "target": "SLC6A3", "assay": "ligand displacement, radioligand", "conditions": "10 µM", "inhibition": "< 50%"}
{"Structure (SMILES)": "O[C@@H]1[C@H](O)[C@@H]2C[C@@H]2[C@H]1n1cnc2c(NCCC3CC3)ncnc21", "target": "SLC6A3", "assay": "transporter uptake, inhibitor, radiometric", "system": "HEK293", "conditions": "20 nM", "inhibition": "50%"}
{"Structure (SMILES)": "COc1ccc2ccnc(Cc3ccc(OC)c(OC)c3)c2c1", "target": "PDE10A", "assay": "enzyme activity, inhibitor, FP", "conditions": "0.1 µM", "inhibition": "11%"}
{"Structure (SMILES)": "CCN1/C(=C/C(C)=O)Sc2ccc(F)cc21", "target": "SLC6A3", "assay": "ligand displacement, radioligand", "conditions": "10 µM", "inhibition": "1.26%"}
{"Structure (SMILES)": "C#Cc1cc(-c2cc(Nc3nc(N[C@@H](C)c4ccc(F)cn4)ncc3Cl)n[nH]2)ccc1C=O", "target": "Activated CDC42 kinase 1 (TNK2, Homo sapiens, UniProt Q07912)", "assay": "enzyme activity, inhibitor", "conditions": "0.2 µM", "inhibition": "73.3%"}
{"Structure (SMILES)": "CCOC(=O)[C@@]12C[C@@H]1[C@@H](n1cnc3c(NCCCCCc4ccccc4)nc(I)nc31)[C@H](O)[C@@H]2O", "target": "SLC6A3", "assay": "ligand displacement, radioligand", "conditions": "10 µM", "inhibition": "85%"}
{"Structure (SMILES)": "COc1cc2ncnc(Cc3cccc4ccccc34)c2cc1OC", "target": "PDE10A", "assay": "enzyme activity, inhibitor, FP", "conditions": "0.1 µM", "inhibition": "56%"}
{"Structure (SMILES)": "CCOC(=O)[C@@]12C[C@@H]1[C@@H](n1cnc3c(NCc4cccc(Cl)c4)nc(C#Cc4ccc(Cl)s4)nc31)[C@H](O)[C@@H]2O", "target": "SLC6A3", "assay": "ligand displacement, radioligand", "conditions": "10 µM", "inhibition": "75%"}
{"Structure (SMILES)": "COc1ccc2c(Cc3cccc(-c4ccccc4)c3)ccnc2c1", "target": "PDE10A", "assay": "enzyme activity, inhibitor, FP", "conditions": "0.1 µM", "inhibition": "22%"}
{"Structure (SMILES)": "N#CC[C@@]12C[C@@H]1[C@@H](n1cnc3c(NCCCCCc4ccccc4)nc(C#Cc4ccc(Cl)s4)nc31)[C@H](O)[C@@H]2O", "target": "SLC6A3", "assay": "ligand displacement, radioligand", "conditions": "10 µM", "inhibition": "7%"}
{"Structure (SMILES)": "Cc1cc(F)cc2c(CCC(=O)N[C@@H]3C(=O)NC[C@H]3O)c(-c3ccc(F)cc3)[nH]c12", "target": "SLC6A3", "assay": "cell-free assay", "conditions": "10 µM", "inhibition": "17%"}
{"Structure (SMILES)": "COc1ccc2c(Cc3cccc(-c4ccccc4)c3)nccc2c1", "target": "PDE10A", "assay": "enzyme activity, inhibitor, FP", "conditions": "0.1 µM", "inhibition": "3%"}
{"Structure (SMILES)": "CCOC(=O)[C@@]12C[C@@H]1[C@@H](n1cnc3c(NCc4cccc(Cl)c4)nc(I)nc31)[C@H](O)[C@@H]2O", "target": "SLC6A3", "assay": "ligand displacement, radioligand", "conditions": "10 µM", "inhibition": "37%"}
{"Structure (SMILES)": "NC(=O)CC[C@H](N)C(=O)NCC(=O)NCC(=O)N[C@@H](CC(=O)O)C(=O)N[C@@H](Cc1ccccc1)C(=O)O", "target": "Angiotensin-converting enzyme (ACE, Homo sapiens, UniProt P12821)", "assay": "enzyme activity, inhibitor", "conditions": "1.4 mM", "inhibition": "49.9%"}
{"Structure (SMILES)": "COc1cc2ncnc(Cc3cccc(-c4ccccc4OC)c3)c2cc1OC", "target": "PDE10A", "assay": "enzyme activity, inhibitor, FP", "conditions": "0.1 µM", "inhibition": "31%"}
{"Structure (SMILES)": "Cc1cc(O)c(-c2ccc([C@@H](C)CN(C)C)cc2)c2c1[nH]c(=O)c1sccc12", "target": "Serine/threonine-protein kinase ATR (ATR, Homo sapiens, UniProt Q13535)", "assay": "cell-free assay, inhibitor", "conditions": "0.1 µM, lysate", "inhibition": "8.12%"}
